Measurements: ChEMBL document CHEMBL1131289, “2-Nitrophenylcarbamoyl-(S)-prolyl-(S)-3-(2-naphthyl)alanyl-N-benzyl-N - methylamide (SDZ NKT 343), a potent human NK1 tachykinin receptor antagonist with good oral analgesic activity in chronic pain models” (J Med Chem, 1998)
pIC50, pKi: −log10 of the molar value.

Tests used:
Substance-P receptor [1] = molecular target: Substance-P receptor (Homo sapiens, UniProt P25103); assay: In vitro binding affinity towards Tachykinin receptor 1 by measuring its ability to displace [3H]SP (0.6 nM) binding to membranes from Cos-7 cells transiently transfected with the hNK-1R; format: cell membranes
Cavia porcellus [2] = assay: The compound was evaluated for its %inhibition of hyperalgesia at 30 mg/kg po dose and 1 hr after dosing; format: functional
Procedure, shortened: (§1)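 Guinea pigs got 1% carrageenan (100 μL) intraplantar in one hind paw. Mechanical hyperalgesia was read 24 h later, before dosing. Compound was given orally at 30 mg/kg in 10% DMSO in 1% tragacanth or as a microemulsion. Readings were taken at intervals up to 6 h, and the value is percentage reversal of predose hyperalgesia.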

Substance-P receptor [3] = molecular target: T1, Substance-P receptor (Cavia porcellus, UniProt P30547); assay: Tachykinin receptor 1 antagonistic activity as inhibition of contractions evoked by 4 nM [Sar9,Met(O2)11]-SP in guinea pig ileum; format: functional, tissue-based
Procedure, shortened: (§2)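 Guinea pig ileum contracted by [Sar9Met(O2)11]SP (4.0 nM), repeated at least five times until stable. Antagonist added 2 min before agonist; at least three concentrations, each tested three times. IC50 read from log10 concentration–response curve; mean ± SEM of three separate experiments.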

Substance-P receptor [4] = molecular target: T1, Substance-P receptor; assay: Tested for Tachykinin receptor 1 […] activity by measuring its ability to inhibit contractions evoked by [Sar9,Met(O2)11]-SP (4 nM) in guinea pig ileum; format: functional, tissue-based; procedure, shortened: as §2
Cavia porcellus [5] = assay: In vivo inhibition of hyperalgesia at 30 mg/kg po dose and 3h after dosing in guinea pig; format: functional; procedure, shortened: as §1
Cavia porcellus [6] = organism: Cavia porcellus; assay: The effective dose of compound used to inhibit 30% of hyperalgesia in guinea pig; format: functional
Procedure, shortened: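 Hyperalgesia was induced in guinea pigs with intraplantar 1% carrageenan (100 μL) in one hind paw. Mechanical hyperalgesia was assessed 24 h later, then oral doses were given in 10% DMSO/1% tragacanth or a microemulsion. ED30, the dose giving 30% inhibition of hyperalgesia, was taken from dose–response data 3 h after dosing (n = 3).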

Substance-P receptor (Homo sapiens, UniProt P25103), sequence (P25103 whole entry): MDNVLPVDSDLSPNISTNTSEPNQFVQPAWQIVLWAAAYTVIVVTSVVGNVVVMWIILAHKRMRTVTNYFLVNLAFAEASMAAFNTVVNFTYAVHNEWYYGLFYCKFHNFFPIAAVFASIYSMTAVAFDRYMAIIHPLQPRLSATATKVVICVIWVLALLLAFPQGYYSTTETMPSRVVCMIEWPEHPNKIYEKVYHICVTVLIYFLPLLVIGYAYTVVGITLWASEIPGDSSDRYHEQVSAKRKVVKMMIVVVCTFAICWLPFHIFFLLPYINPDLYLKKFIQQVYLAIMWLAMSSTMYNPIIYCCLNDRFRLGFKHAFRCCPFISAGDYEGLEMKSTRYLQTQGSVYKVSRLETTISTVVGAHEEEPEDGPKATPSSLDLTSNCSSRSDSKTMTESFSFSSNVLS
T1 sequence (P30547 whole entry): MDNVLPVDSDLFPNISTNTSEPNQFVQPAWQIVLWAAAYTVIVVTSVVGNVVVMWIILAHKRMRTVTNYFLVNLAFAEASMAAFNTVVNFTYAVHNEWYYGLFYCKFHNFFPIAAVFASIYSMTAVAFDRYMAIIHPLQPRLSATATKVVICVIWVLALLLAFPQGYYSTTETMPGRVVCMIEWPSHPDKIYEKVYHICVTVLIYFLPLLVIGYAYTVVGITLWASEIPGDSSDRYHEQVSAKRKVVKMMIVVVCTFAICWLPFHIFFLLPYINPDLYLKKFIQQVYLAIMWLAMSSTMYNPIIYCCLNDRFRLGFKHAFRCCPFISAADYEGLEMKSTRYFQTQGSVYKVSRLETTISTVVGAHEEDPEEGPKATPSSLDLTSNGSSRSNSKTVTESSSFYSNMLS

Compound	pKi (Substance-P receptor [1])	also measured
O=C(NCCc1c[nH]c2ccccc12)[C@H](Cc1ccccc1)NC(=O)[C@@H]1CCCN1C(=S)NCc1ccccc1Cl	–	pIC50 (Substance-P receptor [1]): 5.43
CN(Cc1ccccc1)C(=O)[C@H](Cc1ccccc1)NC(=O)[C@@H]1CCCN1/C(S)=N/Cc1ccccc1C(F)(F)F	7.57	–
CN(Cc1ccccc1)C(=O)[C@H](Cc1ccc2ccccc2c1)NC(=O)[C@@H]1CCCN1C(=O)Nc1cccnc1	8.17	inhibition in vivo at 30 mg/kg (Cavia porcellus [2]): 14%; pIC50 (Substance-P receptor [3]): 8.38
CN(C)C(=O)c1ccccc1NC(=O)N1CCC[C@H]1C(=O)N[C@@H](Cc1ccc2ccccc2c1)C(=O)N(C)Cc1ccccc1	8.21	–
CN(C(=O)[C@H](Cc1ccccc1)NC(=O)[C@@H]1CCCN1C(=S)NCc1ccccc1Cl)c1ccccc1	–	pIC50 (Substance-P receptor [1]): 4.00
Cc1ccccc1C/N=C(\S)N1CCC[C@H]1C(=O)N[C@@H](Cc1ccccc1)C(=O)N(C)Cc1ccccc1	–	pIC50 (Substance-P receptor [1]): 6.39
CN(Cc1ccccc1)C(=O)[C@H](Cc1ccccc1)NC(=O)[C@@H]1CCCN1/C(S)=N/Cc1ccccc1	6.00	–
CC(=O)Nc1ccccc1NC(=O)N1CCC[C@H]1C(=O)N[C@@H](Cc1ccc2ccccc2c1)C(=O)N(C)Cc1ccccc1	–	pIC50 (Substance-P receptor [4]): 8.12
CN(Cc1ccccc1)C(=O)[C@@H](Cc1ccccc1)NC(=O)[C@H]1CCCN1/C(S)=N/c1ccccc1Br	–	pIC50 (Substance-P receptor [1]): 6.00
CN(Cc1ccccc1)C(=O)[C@H](Cc1ccc(-c2ccccc2)cc1)NC(=O)[C@@H]1CCCN1/C(S)=N/Cc1ccccc1Cl	8.14	–
CN(Cc1ccccc1)C(=O)[C@H](Cc1ccccc1)NC(=O)[C@@H]1CCCN1C(=S)NCc1ccccc1F	–	pIC50 (Substance-P receptor [1]): 6.54
CN(CCc1c[nH]c2ccccc12)C(=O)[C@H](Cc1ccccc1)NC(=O)[C@@H]1CCCN1/C(S)=N/Cc1ccccc1Cl	7.32	–
CN(Cc1ccccc1)C(=O)[C@H](Cc1ccc2ccccc2c1)NC(=O)[C@@H]1CCCN1C(=O)Nc1ccccc1N	–	pIC50 (Substance-P receptor [3]): 7.68
CN(Cc1ccccc1)C(=O)[C@H](Cc1ccc2ccccc2c1)NC(=O)[C@@H]1CCCN1C(=O)NCc1ccccc1Cl	8.64	–
CN(Cc1ccccc1)C(=O)[C@H](Cc1ccc2ccccc2c1)NC(=O)[C@@H]1CCCN1C(=O)Nc1cccc(C#N)c1	8.38	inhibition in vivo at 30 mg/kg (Cavia porcellus [5]): 38%; pIC50 (Substance-P receptor [3]): 8.59
CN(Cc1ccccc1)C(=O)[C@H](Cc1ccc2ccccc2c1)NC(=O)[C@@H]1CCCN1C(=O)Nc1ccccc1	9.06	inhibition in vivo at 30 mg/kg (Cavia porcellus [5]): 26%; pIC50 (Substance-P receptor [3]): 8.30
CN(CCc1ccccc1)C(=O)[C@H](Cc1ccccc1)NC(=O)[C@@H]1CCCN1C(=S)NCc1ccccc1Cl	–	pIC50 (Substance-P receptor [1]): 5.60
CN(Cc1ccccc1)C(=O)[C@H](Cc1ccccc1)NC(=O)[C@@H]1CCCN1/C(S)=N/Cc1ccccc1[N+](=O)[O-]	7.11	–
CN(Cc1ccccc1)C(=O)[C@H](Cc1ccc2ccccc2c1)NC(=O)[C@@H]1CCCN1C(=O)Nc1ccc(C#N)cc1	8.96	inhibition in vivo at 30 mg/kg (Cavia porcellus [5]): 32%; pIC50 (Substance-P receptor [3]): 8.62

Compound	pKi (Substance-P receptor [1])	also measured
CN(Cc1ccccc1)C(=O)[C@H](Cc1ccc2ccccc2c1)NC(=O)[C@@H]1CCCN1C(=O)Nc1ccc(F)cc1	8.66	pIC50 (Substance-P receptor [3]): 7.76
CN(Cc1ccccc1)C(=O)[C@H](Cc1ccc2ccccc2c1)NC(=O)[C@@H]1CCCN1C(=O)Nc1ccccc1O	8.59	–
CN(Cc1ccccc1)C(=O)[C@H](Cc1ccccc1)NC(=O)[C@@H]1CCCN1C(=S)NCc1ccccc1Cl	7.52	–
CN(Cc1ccccc1)C(=O)[C@H](Cc1ccc2ccccc2c1)NC(=O)[C@@H]1CCCN1C(=O)Nc1cccc(F)c1	9.15	inhibition in vivo at 30 mg/kg (Cavia porcellus [5]): 10%; pIC50 (Substance-P receptor [3]): 8.17
CN(Cc1ccccc1)C(=O)[C@H](Cc1cn(C)c2ccccc12)NC(=O)[C@@H]1CCCN1/C(S)=N/Cc1ccccc1Cl	8.33	–
CN(Cc1ccccc1)C(=O)[C@H](Cc1ccc2ccccc2c1)NC(=O)[C@@H]1CCCN1C(=O)Nc1ccccc1C#N	8.96	ED30 (Cavia porcellus [6]): 2.1 mg/kg; inhibition in vivo at 30 mg/kg (Cavia porcellus [5]): 42%; pIC50 (Substance-P receptor [3]): 9.00
COC(=O)c1ccccc1NC(=O)N1CCC[C@H]1C(=O)N[C@@H](Cc1ccc2ccccc2c1)C(=O)N(C)Cc1ccccc1	9.52	pIC50 (Substance-P receptor [3]): 8.22
CN(Cc1ccccc1)C(=O)[C@H](CCc1ccccc1)NC(=O)[C@@H]1CCCN1/C(S)=N/Cc1ccccc1Cl	–	pIC50 (Substance-P receptor [1]): 6.69
CN(Cc1ccccc1)C(=O)[C@H](Cc1ccccc1)NC(=O)[C@@H]1CCCN1C(=S)Nc1ccccc1 (single isomer, unassigned)	7.10	–
CN(Cc1ccccc1)C(=O)[C@@H](Cc1ccccc1)NC(=O)[C@H]1CCCN1C(=S)Nc1ccccc1Cl	–	pIC50 (Substance-P receptor [1]): 5.49
CN(Cc1ccccc1)C(=O)[C@H](Cc1ccc2ccccc2c1)NC(=O)[C@@H]1CCCN1C(=O)Nc1ccccc1C(=O)O	6.76	–
CN(Cc1ccccc1)C(=O)[C@H](Cc1ccc2ccccc2c1)NC(=O)[C@@H]1CCCN1C(=O)Nc1cccc(C(N)=O)c1	8.30	–
CN(Cc1ccccc1)C(=O)[C@@H](NC(=O)[C@@H]1CCCN1C(=S)NCc1ccccc1Cl)C(c1ccccc1)c1ccccc1	7.53	–
CN(Cc1ccccc1)C(=O)[C@H](Cc1ccc2ccccc2c1)NC(=O)[C@@H]1CCCN1C(=O)Nc1ccccc1F	8.46	–
CN(Cc1ccccc1)C(=O)[C@H](Cc1ccccc1)NC(=O)[C@@H]1CCCN1C(=O)NCc1ccccc1Cl	–	pIC50 (Substance-P receptor [1]): 6.23
CN(Cc1ccncc1)C(=O)[C@H](Cc1ccccc1)NC(=O)[C@@H]1CCCN1C(=S)NCc1ccccc1Cl	–	pIC50 (Substance-P receptor [1]): 5.00
COCc1ccccc1NC(=O)N1CCC[C@H]1C(=O)N[C@@H](Cc1ccc2ccccc2c1)C(=O)N(C)Cc1ccccc1	9.00	ED30 (Cavia porcellus [6]): 1.2 mg/kg; inhibition in vivo at 30 mg/kg (Cavia porcellus [5]): 67%; pIC50 (Substance-P receptor [3]): 8.92
CN(Cc1ccccc1)C(=O)[C@H](Cc1ccc2ccccc2c1)NC(=O)[C@@H]1CCCN1C(=O)Nc1ccccc1C(N)=O	9.10	ED30 (Cavia porcellus [6]): 15.7 mg/kg; inhibition in vivo at 30 mg/kg (Cavia porcellus [5]): 35%; pIC50 (Substance-P receptor [3]): 8.72

Second part, led by results:

pKi (Substance-P receptor [1])	Compound	also measured
8.77	CN(Cc1ccccc1)C(=O)[C@H](Cc1ccc2ccccc2c1)N(C)C(=O)[C@@H]1CCCN1C(=S)NCc1ccccc1Cl	–
7.78	CN(Cc1ccccc1)C(=O)[C@H](Cc1c[nH]c2ccccc12)NC(=O)[C@@H]1CCCN1C(=S)NCc1ccccc1Cl	–
7.74	CN(Cc1ccccc1)C(=O)[C@H](Cc1ccc2ccccc2c1)NC(=O)[C@@H]1CCCN1C(=O)Nc1ccccc1C(F)(F)F	–
8.77	CN(Cc1ccccc1)C(=O)[C@H](Cc1ccc2ccccc2c1)NC(=O)[C@@H]1CCCN1C(=O)Nc1ccccc1CO	–
7.73	CN(Cc1ccccc1)C(=O)[C@H](Cc1ccccc1)NC(=O)[C@@H]1CCCN1C(=N)NCc1ccccc1Cl	–
8.64	CN(Cc1ccccc1)C(=O)[C@H](Cc1ccc2ccccc2c1)NC(=O)[C@@H]1CCCN1C(=O)Nc1cccc([N+](=O)[O-])c1	–
7.42	CN(Cc1ccccc1)C(=O)[C@H](Cc1ccccc1)N(C)C(=O)[C@@H]1CCCN1/C(S)=N/Cc1ccccc1Cl	–
7.53	CN(Cc1ccccc1)C(=O)[C@H](Cc1ccccc1)NC(=O)[C@@H]1CCCN1C(=S)NCc1ccccc1Br	–
7.77	CN(Cc1cccc2ccccc12)C(=O)[C@H](Cc1ccccc1)NC(=O)[C@@H]1CCCN1C(=S)NCc1ccccc1Cl	–
7.10	CN(Cc1ccccc1)C(=O)[C@H](Cc1ccccc1)NC(=O)[C@@H]1CCCN1C(=S)NCc1cc(C(F)(F)F)cc(C(F)(F)F)c1	–
8.30	CN(Cc1ccccc1)C(=O)[C@H](Cc1ccc(Cl)c(Cl)c1)NC(=O)[C@@H]1CCCN1/C(S)=N/Cc1ccccc1Cl	–
7.86	CN(Cc1ccccc1)C(=O)[C@H](Cc1cccc2ccccc12)NC(=O)[C@@H]1CCCN1/C(S)=N/Cc1ccccc1Cl	–
9.30	CN(Cc1ccccc1)C(=O)[C@H](Cc1ccc2ccccc2c1)NC(=O)[C@@H]1CCCN1C(=N)NCc1ccccc1Cl	–
7.57	CN(Cc1cc(C(F)(F)F)cc(C(F)(F)F)c1)C(=O)[C@H](Cc1ccccc1)NC(=O)[C@@H]1CCCN1C(=S)NCc1ccccc1Cl	–
7.59	CN(Cc1ccccc1)C(=O)[C@H](Cc1ccccc1)NC(=O)[C@@H]1CCCN1/C(S)=N/Cc1c(Cl)cccc1Cl	–
7.44	CN(Cc1ccc2ccccc2c1)C(=O)[C@H](Cc1ccccc1)NC(=O)[C@@H]1CCCN1/C(S)=N/Cc1ccccc1Cl	–
8.42	CNC(=O)c1ccccc1NC(=O)N1CCC[C@H]1C(=O)N[C@@H](Cc1ccc2ccccc2c1)C(=O)N(C)Cc1ccccc1	pIC50 (Substance-P receptor [3]): 8.52
